Assays:
Hepatitis C virus = test: Antiviral activity against Hepatitis C virus infected human 2209-23 cells by genotype 1b replicon assay; assay type: functional, organism-based, Hepacivirus hominis
[1] = Antiproliferative activity against human 2209-23 cells by [3H]thymidine incorporation scintillation proximity assay; assay type: functional, cell-based
Outline: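 Cell proliferation was read as uptake of tritiated thymidine into cellular DNA, quantified by scintillation proximity, and reported as an IC50. It served to flag possible loss of selectivity against human polymerases.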

[2] = Cytotoxicity against human 2209-23 cells by WST1 cell ciability assay; assay type: cell-based

With C[C@]1(O)[C@H](n2ccc(N)nc2=O)O[C@@](CO)(N=[N+]=[N-])[C@H]1O the IC50 (Hepatitis C virus) was over 100 µM.
[N-]=[N+]=N[C@@]1(CO)C[C@@H](O)[C@H](n2ccc(N)nc2=O)O1 gave an IC50 (Hepatitis C virus) of over 100 µM.
C[C@@]1(O)[C@H](n2ccc(N)nc2=O)O[C@@](CO)(N=[N+]=[N-])[C@H]1O showed an IC50 (Hepatitis C virus) of over 100 µM.
With [N-]=[N+]=N[C@]1(CO)O[C@@H](n2ccc(N)nc2=O)[C@@H](O)[C@@H]1O the IC50 [1] was over 100 µM and the IC50 (Hepatitis C virus) was 0.171 µM.
[N-]=[N+]=N[C@]1(CO)O[C@@H](n2ccc(N)nc2=O)[C@H](O)[C@H]1O gave an IC50 (Hepatitis C virus) of 27.8 µM.
With [N-]=[N+]=N[C@]1(CO)O[C@@H](n2ccc(N)nc2=O)[C@H](O)[C@@H]1O [4'-AZIDOCYTIDINE] the IC50 [1] was over 100 µM.
Work on Nc1ccn([C@@H]2O[C@H](CO)[C@@H](O)[C@@H]2O)c(=O)n1 [CYTARABINE] yielded an IC50 [1] of 0.029 µM, an IC50 (Hepatitis C virus) of 0.02 µM and a CC50 [2] of under 100 µM.
